SMILES strings stand for the structures. pIC50: −log10 of the molar value. Active and inactive are the calls of the source. The calls are words filed in the database; no cut-off is given here.

The test system of the first experiment is HL-60. The experiment in a line: Induction of necrosis in human HL60 cells assessed as increase in LDH release at 7 uM after 48 hrs by fluorescence assay. The format is functional, cell-based.
Conditions: not given
On the technique in general: LDH in the medium is a marker of cell lysis.
Consider `C=C(CC)C(=O)c1ccc(OCC(=O)NCCc2ccc(OC)cc2)c(Cl)c1Cl`, for which the result was Active.

The next experiment has as its system HL-60. The experiment is described as follows: Antiproliferative activity against human HL60 cells at 7 uM after 24 hrs by viacount-reagent based FACS analysis.
Conditions: not given
(In flow cytometry, cells or beads pass a laser one at a time.)
In the case of `C=C(CC)C(=O)c1ccc(OCC(=O)NCCc2ccc(O)c(OC)c2)c(Cl)c1Cl`, the outcome was Active.
Consider `C=C(CC)C(=O)c1ccc(OCC(=O)NCCc2ccc(OC)cc2)c(Cl)c1Cl`, for which the result was Active.

Test system in the next experiment: not listed separately
The experiment is described as follows: Antiproliferative activity against human SKOV3 cells after 24 to 72 hrs by MTS assay. The format is functional, cell-based. The note with it: SK-OV-3. A general note: Tetrazolium assays rely on reduction of a dye to a coloured formazan, in cell work by metabolically active cells.
Take `C=C(CC)C(=O)c1ccc(OCC(=O)N2CCN(c3ccc(OP(=O)(OC)OC)cc3)CC2)c(Cl)c1Cl`: the pIC50 was 5.66.
On to `C=C(CC)C(=O)c1ccc(OCC(=O)NCCc2ccc(OP(=O)(OC)OC)cc2)c(Cl)c1Cl`, for which the pIC50 was 5.55.

Test system in another experiment: not listed separately
The experiment is described as follows: Cytotoxicity against human HL60 cells assessed as reduction in cell viability after 24 hrs by MTS assay. The format is functional, cell-based. The note with it: HL-60, 24 h.
In the case of `C=C(CC)C(=O)c1ccc(OCC(=O)NCCc2ccc(O)c(OC)c2)c(Cl)c1Cl`, the pIC50 was 5.59.
Turning to `C=C(CC)C(=O)c1ccc(OCC(=O)NCCc2ccc(OC)cc2)c(Cl)c1Cl`, the pIC50 was 5.62.

Test system in the next experiment: not listed separately
The experiment in a line: Antiproliferative activity against human OVCAR8 cells after 24 to 72 hrs by MTS assay. The format is functional, cell-based. The settings on record: OVCAR-8.
`C=C(CC)C(=O)c1ccc(OCC(=O)N2CCN(c3ccc(OP(=O)(OC)OC)cc3)CC2)c(Cl)c1Cl` showed a pIC50 of 5.85.
In turn, `C=C(CC)C(=O)c1ccc(OCC(=O)NCCc2ccc(OP(=O)(OC)OC)cc2)c(Cl)c1Cl` had a pIC50 of 5.82.

Test system in the next experiment: not listed separately
The experiment is described as follows: Antiproliferative activity against human MCF7 cells after 24 to 72 hrs by MTS assay.
Conditions: not given
The format is functional, cell-based.
In the case of `C=C(CC)C(=O)c1ccc(OCC(=O)N2CCN(c3ccc(OP(=O)(OC)OC)cc3)CC2)c(Cl)c1Cl`, the pIC50 was 6.30.
Compound `C=C(CC)C(=O)c1ccc(OCC(=O)NCCc2ccc(OP(=O)(OC)OC)cc2)c(Cl)c1Cl` had a pIC50 of 6.05.

Test system in a further experiment: not listed separately
The experiment in a line: Antiproliferative activity against human PC3 cells after 24 to 72 hrs by MTS assay. The note with it: PC-3. The format is functional, cell-based.
`C=C(CC)C(=O)c1ccc(OCC(=O)N2CCN(c3ccc(OP(=O)(OC)OC)cc3)CC2)c(Cl)c1Cl` showed a pIC50 of 5.96.
The same measure, in the same setting: with `C=C(CC)C(=O)c1ccc(OCC(=O)NCCc2ccc(OP(=O)(OC)OC)cc2)c(Cl)c1Cl` the figure was 6.10.

For the next experiment, the system named is KB. The experiment is described as follows: Induction of necrosis in human KB cells assessed as increase in LDH release at 7 uM after 24 to 48 hrs by fluorescence assay. The format is functional, cell-based.
Conditions: not given
On to `C=C(CC)C(=O)c1ccc(OCC(=O)NCCc2ccc(O)c(OC)c2)c(Cl)c1Cl`, for which the result was Active.
Still for that read-out and setting: the entry for `C=C(CC)C(=O)c1ccc(OCC(=O)NCCc2ccc(OC)cc2)c(Cl)c1Cl` is “Active”.

Test system in the next experiment: not listed separately
The experiment is described as follows: Antiproliferative activity against human KB cells after 24 to 72 hrs by MTS assay. The format is functional, cell-based.
Conditions: not given
An outline of the steps:
(§1)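 Cells plated, then dosed 24 h later with compounds in DMSO (1% final; controls DMSO alone), exposed 24 or 72 h. Proliferation inhibition measured as previously reported (MTS/NADH reagent). IC50 from duplicate experiments over 0.5 nM–100 µM. KB grown in D-MEM with 10% fetal calf serum, penicillin, streptomycin, fungizone, 5% CO2; other lines in complete RPMI. EPC are quiescent Cyprinus carpio endothelial progenitor cells.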
In turn, `C=C(CC)C(=O)c1ccc(OCC(=O)NCCc2ccc(O)c(OC)c2)c(Cl)c1Cl` had a pIC50 of 6.10.
Still for that read-out and setting: the figure for `C=C(CC)C(=O)c1ccc(OCC(=O)N2CCN(c3ccc(OP(=O)(OC)OC)cc3)CC2)c(Cl)c1Cl` is 6.77; for `C=C(CC)C(=O)c1ccc(OCC(=O)NCCc2ccc(OC)cc2)c(Cl)c1Cl` it is 6.10; for `C=C(CC)C(=O)c1ccc(OCC(=O)NCCc2ccc(OP(=O)(OC)OC)cc2)c(Cl)c1Cl` it is 6.40.

For a further experiment, the system named is HL60 (Homo sapiens). The experiment in a line: Effect on 24 hrs pretreated human HL60 cells assessed as reduction in endogenous GSH content at 7 uM measured for 60 mins by fluorescence assay. The note with it: HL-60.
On to `C=C(CC)C(=O)c1ccc(OCC(=O)NCCc2ccc(O)c(OC)c2)c(Cl)c1Cl`, for which the GSH reduction activity entry was “Active”.
For `C=C(CC)C(=O)c1ccc(OCC(=O)NCCc2ccc(OC)cc2)c(Cl)c1Cl`, the GSH reduction activity result is “Active”.

A further experiment concerns MRC5. The experiment in a line: Induction of necrosis in human MRC5 SV2 cells assessed as increase in LDH release at 7 uM after 24 to 48 hrs by fluorescence assay. The format is functional, cell-based.
Conditions: not given
On to `C=C(CC)C(=O)c1ccc(OCC(=O)NCCc2ccc(O)c(OC)c2)c(Cl)c1Cl`, for which the result was Active.
Still for that read-out and setting: the entry for `C=C(CC)C(=O)c1ccc(OCC(=O)NCCc2ccc(OC)cc2)c(Cl)c1Cl` is “Active”.

For a further experiment, the system named is HCT-116. The experiment in a line: Induction of necrosis in human HCT116 cells assessed as increase in LDH release at 7 uM after 24 to 48 hrs by fluorescence assay.
Conditions: not given
The format is functional, cell-based.
With `C=C(CC)C(=O)c1ccc(OCC(=O)NCCc2ccc(O)c(OC)c2)c(Cl)c1Cl`, the result was Active.
As for `C=C(CC)C(=O)c1ccc(OCC(=O)NCCc2ccc(OC)cc2)c(Cl)c1Cl`, the outcome was Active.

For a further experiment, the system named is KB. The experiment is described as follows: Selectivity index, ratio of IC50 for Cyprinus carpio EPC to IC50 for human KB cells.
Conditions: not given
Take `C=C(CC)C(=O)c1ccc(OCC(=O)NCCc2ccc(O)c(OC)c2)c(Cl)c1Cl`: the “Ratio IC50” value is 5.6.
As for `C=C(CC)C(=O)c1ccc(OCC(=O)N2CCN(c3ccc(OP(=O)(OC)OC)cc3)CC2)c(Cl)c1Cl`, the “Ratio IC50” value was found to be 17.
On to `C=C(CC)C(=O)c1ccc(OCC(=O)NCCc2ccc(OC)cc2)c(Cl)c1Cl`, for which the “Ratio IC50” value came to 4.6.
As for `C=C(CC)C(=O)c1ccc(OCC(=O)NCCc2ccc(OP(=O)(OC)OC)cc2)c(Cl)c1Cl`, the “Ratio IC50” value was 1.75.

Test system in another experiment: not listed separately
The experiment is described as follows: Antiproliferative activity against human HL60 cells after 24 to 72 hrs by MTS assay. The format is functional, cell-based. The settings on record: HL-60. An outline of the steps:
as §1
As for `C=C(CC)C(=O)c1ccc(OCC(=O)NCCc2ccc(O)c(OC)c2)c(Cl)c1Cl`, the pIC50 is 5.80.
In turn, `C=C(CC)C(=O)c1ccc(OCC(=O)N2CCN(c3ccc(OP(=O)(OC)OC)cc3)CC2)c(Cl)c1Cl` gave a pIC50 of 6.10.
Still for that read-out and setting: with `C=C(CC)C(=O)c1ccc(OCC(=O)NCCc2ccc(OC)cc2)c(Cl)c1Cl` the figure was 5.89.
For `C=C(CC)C(=O)c1ccc(OCC(=O)NCCc2ccc(OP(=O)(OC)OC)cc2)c(Cl)c1Cl`, the pIC50 was 5.92.

Test system in the next experiment: not listed separately
The experiment is described as follows: Antiproliferative activity against Cyprinus carpio EPC after 24 to 72 hrs by MTS assay.
Conditions: not given
Consider `C=C(CC)C(=O)c1ccc(OCC(=O)NCCc2ccc(O)c(OC)c2)c(Cl)c1Cl`, for which the pIC50 was 5.35.
On to `C=C(CC)C(=O)c1ccc(OCC(=O)N2CCN(c3ccc(OP(=O)(OC)OC)cc3)CC2)c(Cl)c1Cl`, for which the pIC50 was 5.54.
Same read-out and setting: the figure for `C=C(CC)C(=O)c1ccc(OCC(=O)NCCc2ccc(OC)cc2)c(Cl)c1Cl` is 5.43; for `C=C(CC)C(=O)c1ccc(OCC(=O)NCCc2ccc(OP(=O)(OC)OC)cc2)c(Cl)c1Cl` it is 6.15.

Test system in another experiment: not listed separately
The experiment is described as follows: Antiproliferative activity against human HCT116 cells after 24 to 72 hrs by MTS assay. The format is functional, cell-based. The settings on record: HCT-116.
`C=C(CC)C(=O)c1ccc(OCC(=O)N2CCN(c3ccc(OP(=O)(OC)OC)cc3)CC2)c(Cl)c1Cl`: the pIC50 was 6.10.
On the same count and under the same terms, the figure for `C=C(CC)C(=O)c1ccc(OCC(=O)NCCc2ccc(OP(=O)(OC)OC)cc2)c(Cl)c1Cl` is 5.82.

The next experiment has as its system HL-60. The experiment in a line: Selectivity index, ratio of IC50 for Cyprinus carpio EPC to IC50 for human HL60 cells.
Conditions: not given
In the case of `C=C(CC)C(=O)c1ccc(OCC(=O)NCCc2ccc(O)c(OC)c2)c(Cl)c1Cl`, the “Ratio IC50” value is listed as 2.8.
As to `C=C(CC)C(=O)c1ccc(OCC(=O)N2CCN(c3ccc(OP(=O)(OC)OC)cc3)CC2)c(Cl)c1Cl`, the “Ratio IC50” value came to 3.6.
On the same count and under the same terms, with `C=C(CC)C(=O)c1ccc(OCC(=O)NCCc2ccc(OC)cc2)c(Cl)c1Cl` the figure was 2.8.
Take `C=C(CC)C(=O)c1ccc(OCC(=O)NCCc2ccc(OP(=O)(OC)OC)cc2)c(Cl)c1Cl`: the “Ratio IC50” value came to 0.58.

As a reminder, the pIC50 is −log10 of the IC50, conventionally taken in molar units.

(Values after ChEMBL document CHEMBL3865827, “A novel class of ethacrynic acid derivatives as promising drug-like potent generation of anticancer agents with established mechanism of action” (Eur J Med Chem, 2016).)
